Screens (PubChem)
SENP8 block-1 – human SENP8 protease inhibitors, primary screen, biochemical, fluorescence, Nedd8 protein substrate, uHTS. Sentrin-specific protease 8 (Homo sapiens), Q96LD8. recombinant SENP8. inhibition, % at 20 µM. 0.64% of 360,000 active. AID 602440, 2012; in the data active = inhibition mostly above about 40%, no sharp cut-off; inactive = mostly below about 27%
SENP6 block – SENP6 protease inhibitors, primary screen, biochemical, luminescence, uHTS; Sentrin-specific protease 6 (Homo sapiens), Q9GZR1; Recombinant SENP6 catalytic domain, aminoluciferin luminescence; inhibition, % at 10 µM; 1.8% of 330,000 active;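 active = inhibition above about 50% at the single tested dose, limit read from the data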;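 also: plate controls were DMSO wells with enzyme for no effect and DMSO wells lacking enzyme for full effect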
Target sequence (Q9GZR1 628-1112 limits assumed): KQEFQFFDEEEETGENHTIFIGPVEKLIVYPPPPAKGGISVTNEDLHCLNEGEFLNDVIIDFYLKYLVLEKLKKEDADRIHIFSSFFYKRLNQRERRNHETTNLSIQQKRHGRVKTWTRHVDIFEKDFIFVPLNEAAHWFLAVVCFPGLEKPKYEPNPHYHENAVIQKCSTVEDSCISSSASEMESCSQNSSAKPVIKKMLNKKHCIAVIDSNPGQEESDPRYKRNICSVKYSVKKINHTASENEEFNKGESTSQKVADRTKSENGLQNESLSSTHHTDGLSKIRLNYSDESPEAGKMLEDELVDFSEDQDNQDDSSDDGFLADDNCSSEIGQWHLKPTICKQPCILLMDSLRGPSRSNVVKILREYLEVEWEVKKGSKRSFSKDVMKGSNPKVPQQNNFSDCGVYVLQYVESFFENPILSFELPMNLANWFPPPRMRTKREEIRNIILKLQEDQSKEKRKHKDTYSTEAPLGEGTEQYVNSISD
SENP1 inh – human SENP1 catalytic domain inhibitors, primary screen, biochemical, FRET, uHTS. inhibition, % at 10 µM. 0.21% of 360,000 active. recombinant SENP1 catalytic domain, CyPet-SUMO1-YPet FRET cleavage. AID 624204, 2012;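 active = inhibition at least 30% at 10 µM, raw YFP signal under a set limit, fluorescence ratio 0.5 to 1.5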;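 also: 0% = enzyme with DMSO and 100% = no enzyme wells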
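Compound: 10 µM single point, 0.5% DMSO; Test system: hSENP1 catalytic domain, recombinant; Timing: 50 min reaction at room temperature; Technique: FRET, CFP and YFP emission; Control set: no-enzyme wells low, DMSO-plus-enzyme wells high control.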
Platelet DG rel – inhibitors of platelet dense granule secretion, primary screen, cell-based, MLPCN, human platelets. inhibition, %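 (compounds screened at 7.5 µM in platelet-rich plasma)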. 0.22% of 300,000 active. human platelet-rich plasma, SFLLRN dense granule ATP release, luminescence;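 active = mean replicate score, as percent of positive control, at or above 50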
SENP7 block – SENP7 protease inhibitors, primary screen, biochemical, luminescence, uHTS | Sentrin-specific protease 7 (Homo sapiens), Q9BQF6 | inhibition, % at 5 µM | AID 434973, 2010 | recombinant SENP7, Z-RLRGG-aminoluciferin luminescence, 40 min | 1.5% of 330,000 active;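 active = inhibition above about 50% at the single test dose, limit read from the data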;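 also: plate controls were DMSO with enzyme for no effect and no enzyme buffer wells for full effect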
SENP8 block-2 – SENP8 protease inhibitors, primary screen, biochemical, luminescence; purified SENP8, Z-RLRGG-aminoluciferin cleavage; inhibition, % at 10 µM; 1.2% of 330,000 active; AID 2540, 2010; in the data active = inhibition above about 50%
SENP8 conf-1 – SENP8 protease inhibitors, retest, confirmation, biochemical, luminescence, single concentration; shares compounds with SENP7 block; Recombinant SENP8, Z-RLRGG-aminoluciferin luminescence, 60 min; AID 488912, 2010; 40% of 6,200 active; inhibition, % at 12.5 µM;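 active = mean inhibition across replicates above about 50%, limit read from the data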
SENP6 conf – SENP6 protease inhibitors, confirmation, biochemical, luminescence, single concentration. recombinant SENP6, Z-RLRGG-aminoluciferin luminescence. 58% of 6,200 active. inhibition, % at 12.5 µM. shares compounds with SENP7 block
SENP7 conf – SENP7 protease inhibitors, retest, confirmation, biochemical, luminescence, single concentration | AID 488917, 2010 | inhibition, % at 12.5 µM | 69% of 6,200 active | shares compounds with SENP7 block | recombinant SENP7, Z-RLRGG-aminoluciferin luminescence, 40 min
Casp3 SENP sel – caspase-3 protease inhibitors, confirmation, selectivity assay for SENP inhibitor project, biochemical, single concentration; purified caspase-3, Z-DEVD-aminoluciferin luminescence, 60 min; AID 488918, 2010; shares compounds with SENP7 block; 60% of 6,200 active; inhibition, % at 12.5 µM;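 active = mean inhibition above about 50%, limit read from the data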;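 also: plate controls were enzyme with DMSO for no effect and wells without caspase-3 for full effect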
SENP luc ctr – luminescence interference (SENP counter-screen); shares compounds with SENP7 block; Pre-incubated SENP8/Z-RLRGG-aminoluciferin, luciferase luminescence interference; inhibition, % at 12.5 µM; 39% of 6,200 active; AID 488919;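 active = mean inhibition above about 50% when retested at one dose, limit read from the data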;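 also: plate controls were DMSO wells with completed reaction for no effect and substrate without enzyme for full effect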
SENP8 conf-2 – human SENP8 protease inhibitors, confirmation, biochemical, Nedd8 protein substrate, single concentration | shares compounds with SENP8 block-1 | purified SENP8, Nedd8-AMC/pro-Nedd8 cleavage fluorescence, 30 min | inhibition, % at 25 µM | 15% of 1,400 active; in the data active = inhibition mostly above about 39%, no sharp cut-off; inactive = mostly below about 34%
SENP1 conf – human SENP1 catalytic domain inhibitors, confirmation, biochemical, FRET endpoint, single concentration | shares compounds with SENP1 inh | recombinant SENP1, CyPet-SUMO1-YPet FRET cleavage | inhibition, % at 10 µM | 34% of 520 active; in the data active = inhibition mostly above about 35%, no sharp cut-off; inactive = mostly below about 32%;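 also: 0% = enzyme with DMSO and 100% = no enzyme control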
SENP1 kinetic – human SENP1 catalytic domain inhibitors, confirmation, biochemical, kinetic FRET, single concentration. inhibition, % at 10 µM. 26% of 520 active. recombinant SENP1, CyPet-SUMO1-YPet FRET kinetic cleavage. AID 651690, 2012. shares compounds with SENP1 inh; in the data active = inhibition mostly above about 32%, no sharp cut-off; inactive = mostly below about 29%;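 also: 0% = DMSO with enzyme and 100% = no enzyme substrate only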
Starred values were filed as active, the others as inactive; / = no result given. A selection: hits, their analogues and other compounds. The true share with any hit is near 2.6%.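 The calls were made as follows, unless noted: active = mean inhibition above about 50% in the one-dose retest (limit read from the data); inactive = the rest.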

SMILES	SENP8 block-1	SENP6 block	SENP1 inh	Platelet DG rel	SENP7 block	SENP8 block-2	SENP8 conf-1	SENP6 conf	SENP7 conf	Casp3 SENP sel	SENP luc ctr	SENP1 conf	SENP1 kinetic	others
CC(=O)OCCCNc1cc(SCc2ccco2)c2nonc2c1[N+](=O)[O-]	50*	63*	-11	2	34	60*	10	12	-5	5	-9	/	/	SENP8 conf-2=17
O=C(OCc1cccc(C(F)(F)F)c1)c1ccc[nH]c1=O	-95	2	-1	-7	1	5	/	/	/	/	/	/	/
O=C1CCCN1CC(O)CS(=O)(=O)Cc1ccc(Cl)c(Cl)c1 (centres undefined)	11	-6	1	3	2	-3	/	/	/	/	/	/	/
Cc1cc(NC(=O)COC(=O)c2c(C)nn(-c3ccccc3)c2C)no1	14	2	0	1	7	7	/	/	/	/	/	/	/
O=C(Nc1ccc(N2CCCCC2)cc1)c1ccc([N+](=O)[O-])o1	38*	87*	2	24	93*	74*	10	90*	100*	85*	20	/	/	SENP8 conf-2=17
CN(C)c1cc(Cl)c2nonc2c1N	89*	95*	5	-7	91*	96*	15	33	5	-4	-6	/	/	SENP8 conf-2=56*
Cc1cn([C@H]2C[C@H](O)[C@@H](CCC(=O)NCCN3CCCCC3)O2)c(=O)[nH]c1=O	-3	/	0	/	3	/	/	/	/	/	/	/	/
COc1ccc(Nc2ccc(OC)cc2)cc1	96*	54*	-1	4	11	24	-6	-10	7	10	11	/	/	SENP8 conf-2=14
Cc1cc(C(=O)Nc2cccc3c2O[C@@H](CN(C)S(C)(=O)=O)[C@H](C)CN([C@@H](C)CO)C3=O)n(C)n1	8	-7	2	/	-3	-2	/	/	/	/	/	/	/
O=C(Cc1ccc(Cl)cc1)NCCc1cnc[nH]1	12	-14	2	0	-6	2	/	/	/	/	/	/	/
COc1ccccc1N1C(=O)Cc2ccccc2C1=O	90*	69*	-4	-2	40	19	18	63*	31	15	-3	/	/	SENP8 conf-2=55*
